# Source: PubChem
# TRPC4 potent: allosterically enhances the mouse TRPC4 cation channel; Q9QUQ5; HEK293 TRPC4beta/mu-opioid, DAMGO EC20, Fluo-4 Ca2+ flux; stronger effect = higher value; B-score at 10 µM; AID 2227; actives 0.42% (n = 310,000);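 active = B-score of calcium response area above 5 SD of library B-scores, with initial fluorescence ratio within 5 SD of library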;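 note: B-score of integrated fluorescence ratio over time as area under calcium response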
# Target sequence (Q9QUQ5 whole entry, looked up): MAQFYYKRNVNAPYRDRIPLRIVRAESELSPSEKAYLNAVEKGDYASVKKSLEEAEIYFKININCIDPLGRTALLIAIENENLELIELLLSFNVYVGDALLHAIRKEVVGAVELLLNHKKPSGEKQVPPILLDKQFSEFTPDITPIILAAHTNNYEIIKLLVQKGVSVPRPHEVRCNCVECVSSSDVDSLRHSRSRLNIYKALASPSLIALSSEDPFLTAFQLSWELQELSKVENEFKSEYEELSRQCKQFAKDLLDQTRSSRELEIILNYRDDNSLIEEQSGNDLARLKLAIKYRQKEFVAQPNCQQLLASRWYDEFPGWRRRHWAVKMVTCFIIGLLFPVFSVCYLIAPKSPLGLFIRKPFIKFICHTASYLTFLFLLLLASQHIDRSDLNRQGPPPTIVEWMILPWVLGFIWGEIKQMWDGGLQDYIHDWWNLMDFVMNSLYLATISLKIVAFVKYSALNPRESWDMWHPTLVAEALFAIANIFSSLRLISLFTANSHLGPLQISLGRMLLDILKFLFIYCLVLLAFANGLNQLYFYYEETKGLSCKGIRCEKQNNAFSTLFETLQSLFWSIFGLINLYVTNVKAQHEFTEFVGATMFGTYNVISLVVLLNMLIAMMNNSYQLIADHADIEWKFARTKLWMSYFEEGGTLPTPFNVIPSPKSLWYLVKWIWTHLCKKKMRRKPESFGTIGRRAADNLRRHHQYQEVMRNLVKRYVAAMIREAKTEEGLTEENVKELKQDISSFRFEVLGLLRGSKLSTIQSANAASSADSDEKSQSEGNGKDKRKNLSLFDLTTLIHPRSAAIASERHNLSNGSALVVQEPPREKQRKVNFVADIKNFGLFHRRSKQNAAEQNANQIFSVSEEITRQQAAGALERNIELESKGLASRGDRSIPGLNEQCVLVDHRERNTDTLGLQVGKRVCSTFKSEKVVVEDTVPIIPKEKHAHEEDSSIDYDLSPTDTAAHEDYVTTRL
# TRPC6 activator: activators of mouse TRPC6 channel | Q61143 | HEK293-TRPC6 membrane potential dye fluorescence; stronger effect = higher value | B-score at 10 µM | actives 0.13% (n = 310,000) | AID 2550;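 active = B-score of the integrated fluorescence ratio above library mean plus 3 SD, and starting fluorescence ratio within library mean plus 5 SD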;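 note: higher score means more depolarization so channel activation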
# TRPC4 act: opens the mouse TRPC4 cation channel; actives 0.49% (n = 310,000); AID 2237; HEK293 TRPC4beta/mu-opioid, Fluo4 calcium fluorescence; stronger effect = higher value; B-score at 10 µM;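 active = B-score above 5 SD of library B-scores, and initial fluorescence ratio not above library mean plus 5 SD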;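 note: positive B-score marks a calcium rise read as TRPC4 activation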
#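 System – HEK293 cells stably co-expressing mouse TRPC4beta and mu-opioid receptor · Signal – Fluo4 calcium-sensitive dye fluorescence, kinetic, 1 Hz baseline · Benchmarks – buffer (low) and maximal DAMGO (high) · Read-out – B score of integrated fluorescence ratio per well · Incubation – dye loading 45 min room temperature, 110 s kinetic read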
# TRPC6 inhibitor: inhibitors of mouse TRPC6 channel. Q61143. HEK293-TRPC6, membrane potential dye, ACh-evoked depolarization; stronger effect = lower value. B-score at 10 µM. actives 1.1% (n = 310,000). AID 2553;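 active = B-score under library mean minus 3 SD, initial fluorescence not abnormally high, positive integrated signal ratio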;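 note: B-score derived from integrated fluorescence ratio over the kinetic read; more negative B-score means stronger inhibition of depolarization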
# TRPC4 inh: blocks the mouse TRPC4 cation channel. B-score at 10 µM. HEK293 TRPC4beta/mu-opioid, DAMGO-evoked Fluo4 calcium flux; stronger effect = lower value. actives 0.39% (n = 300,000). AID 2247. Q9QUQ5;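 active = B-score over 3 SD under the library average, no early fluorescence shift, positive overall ratio signal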
#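 Assay system: TRPC4beta/mu-opioid receptor HEK293 cell line; compound dosing: single concentration per test compound; detection: Fluo4 Ca2+ flux fluorescence; evaluation: per-well B score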
# TRPC4 sel inh 2: mouse TRPC4 off-target activity of TRPC6 inhibitors, second screen; HEK293 TRPC4/MOR, membrane potential dye fluorescence; channel activated by saturating DAMGO dose; shares compounds with TRPC6 inhibitor; inhibition, % at 10 µM; actives 42% (n = 920);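 active = compounds whose fluorescence signal differed from control wells by over 3 SD, either direction, in both duplicate plates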
# TRPC4 spec: tests whether TRPC6 inhibitors also affect mouse TRPC4. shares compounds with TRPC6 inhibitor. HEK293 TRPC4/mu-opioid, membrane potential fluorescence. activity change, negative = inhibition, % at 10 µM. actives 61% (n = 920);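 active = rise or fall in signal beyond 3 SD of buffer-only wells in both replicate plates, either sign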;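 note: integrated kinetic ratio of fluorescence range over baseline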
# HEK293 MPD ctr 2-1: second check of TRPC6 inhibitor effects in parental HEK293 cells; shares compounds with TRPC6 inhibitor; parental HEK293 membrane potential dye fluorescence; maximal acetylcholine challenge after compound addition; signal change vs control, % at 10 µM; actives 31% (n = 920); AID 2779;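 active = membrane potential signal moving either way by over 3 SD of the maximum-effect control, in both duplicate plates, meaning non-specific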
# HEK293 MPD ctr-1: parental HEK293 nonspecific activity of TRPC6 inhibitors; actives 60% (n = 920); membrane potential signal change, % at 10 µM; shares compounds with TRPC6 inhibitor; parental HEK293 membrane potential dye fluorescence; AID 2780;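 active = membrane potential signal shifting up or down by more than 3 SD of buffer-only wells, on both duplicate plates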
# HEK293 MPD ctr-2: checks TRPC6 modulator effects in parental HEK293 cells; actives 51% (n = 2,400); membrane potential dye fluorescence; membrane potential signal change, % at 10 µM; AID 488924; shares compounds with TRPC6 inhibitor;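 active = membrane potential signal moves up or down beyond 5 SD from buffer-only wells, on both duplicate plates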
# HEK293 MPD ctr 2-2: parental HEK293 nonspecific activity of TRPC6 modulators, second screen. membrane potential dye fluorescence; after compound, maximal acetylcholine stimulation. AID 488926. shares compounds with TRPC6 inhibitor. inhibition, % at 10 µM. actives 14% (n = 2,400);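 active = membrane potential signal drops by more than 5 SD from the mean control signal, in both duplicate plates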;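 note: plate controls were acetylcholine ECmax control wells for no effect and buffer only wells for full effect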
# TRPC4/MOR mod: selectivity of TRPC6 modulators against mouse TRPC4; actives 69% (n = 2,400); percent change from control (negative = decrease, positive = increase), % at 10 µM; shares compounds with TRPC6 inhibitor; HEK293 TRPC4/mu-opioid, membrane potential fluorescence;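 active = membrane potential signal moved up or down beyond 5 SD of buffer control wells, in both duplicate plates, actives on both sides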;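 note: plate controls were assay buffer wells for no effect and DAMGO maximal-effect wells for full effect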
# TRPC4 ctr inh 2: second selectivity test of TRPC6 modulators against mouse TRPC4; actives 55% (n = 2,400); HEK293 TRPC4/mu-opioid, membrane potential dye fluorescence; stimulated with maximal-effect DAMGO; shares compounds with TRPC6 inhibitor; inhibition, % at 10 µM;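 active = drop in membrane potential signal beyond 5 SD of the control wells in both duplicate plates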;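 note: TRPC4 counter screen for TRPC6 hits run under conditions tuned for TRPC6 not TRPC4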
# TRPC6 inh conf: confirmation of mouse TRPC6 inhibitors; AID 488960; inhibition, % at 10 µM; HEK293-TRPC6, membrane potential dye, ACh-evoked depolarization; shares compounds with TRPC6 inhibitor; actives 43% (n = 3,300);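 active = fluorescence ratio falls more than 5 SD below the full-stimulation control mean, in both duplicate runs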;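 note: integrated fluorescence ratio of peak minus minimum over baseline after agonist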
# TRPC6 act conf: mouse TRPC6 activator confirmation | shares compounds with TRPC6 inhibitor | activation, % at 10 µM | HEK293-TRPC6 membrane potential dye fluorescence, FDSS | actives 11% (n = 2,800);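 active = ratio signal rise beyond 5 SD above unstimulated control wells' mean, seen in both duplicate runs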;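 note: plate controls were buffer EC0 wells for no effect and acetylcholine ECmax response for full effect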
# * marks the source's active call; other numbers are inactive results; i = inactive; nt = not tested or not shown. Most compounds without a hit are left out; they make up all but 2.3% or so of the library.
SMILES,TRPC4 potent,TRPC6 activator,TRPC4 act,TRPC6 inhibitor,TRPC4 inh,HEK293 MPD ctr-2,HEK293 MPD ctr 2-2,TRPC4/MOR mod,TRPC4 ctr inh 2,TRPC6 inh conf,TRPC6 act conf,others
CCCOCC(O)CC(Cc1ccccc1)C(=O)NN (stereo not given),i,i,i,i,i,nt,nt,nt,nt,nt,nt,
CCCSc1ccc([C@@H]2[C@H]3C(=O)N(CC)C(=O)[C@H]3[C@]3(C(=O)OC)CCCCN23)cc1,i,i,i,i,i,nt,nt,nt,nt,nt,nt,
Cc1cc2nc3n(c2cc1C)CCCN3,i,i,i,i,i,nt,nt,nt,nt,nt,nt,
O=C(CC1N=C(Cc2ccccc2)NNC1=O)N/N=C/c1ccc([N+](=O)[O-])cc1 (stereo not given),i,i,i,i,i,nt,nt,nt,nt,nt,nt,
CC1(C(O)(C#CC[N+]2(C)CCCCC2)c2ccccc2)CCCC1 (stereo not given),i,i,i,-10.9*,i,nt,nt,nt,nt,106.6%*,i,TRPC4 sel inh 2=i;TRPC4 spec=i;HEK293 MPD ctr 2-1=-25.5%*;HEK293 MPD ctr-1=i
Cc1cc(NC(=O)CCC(=O)N(Cc2ccco2)C2(C(=O)NC3CCCC3)CCC(C)CC2)no1 (stereo not given),i,i,i,i,i,nt,nt,nt,nt,nt,nt,
COC(=O)c1ccc2nc(C)cc(Nc3ccc(N(C)C)cc3)c2c1,i,i,i,i,i,nt,nt,nt,nt,nt,nt,
CC(C)CNC(=S)Nc1ccc(S(N)(=O)=O)cc1,i,i,i,i,i,nt,nt,nt,nt,nt,nt,
CCN(CC)S(=O)(=O)c1ccc(N2CCCCC2)c(NC(=O)C2=COCCO2)c1,i,14*,i,-6.05*,i,177.5%*,i,33.0%*,i,88.5%*,154.0%*,
CCOC(=O)N1CCC(NC2CCCCCCC2)CC1,i,i,i,-8.48*,i,nt,nt,nt,nt,i,nt,TRPC4 sel inh 2=i;TRPC4 spec=i;HEK293 MPD ctr 2-1=i;HEK293 MPD ctr-1=3.0%*
Nn1c(SCC(=O)Nc2ccc(OC(F)F)cc2)nnc(Cc2ccccc2)c1=O,i,i,i,i,i,nt,nt,nt,nt,nt,nt,
COc1ccc(S(=O)(=O)N2CCN(C(=O)c3cccc(Cl)c3)CC2)cc1,i,i,i,-5.6*,i,i,i,11.5%*,i,56.0%*,nt,
Cn1c(CCN2CCCCC2)nc2cc([N+](=O)[O-])ccc21,i,i,i,-5.79*,i,-200.5%*,i,-32.0%*,38.0%*,i,i,
Cc1ccc(N2C(=O)CC(C)CC2=O)cc1,i,i,i,i,i,nt,nt,nt,nt,nt,nt,
CN(C)CCN(C(=O)c1ccco1)c1nc2cc3c(cc2s1)OCCO3,i,i,i,-5.32*,i,-135.5%*,i,-40.5%*,88.0%*,60.0%*,i,
CCCCCc1cc(=O)oc2c(C(CCN3CCCC(C)C3)c3ccc(N(C)C)cc3)c(OC)cc(OC)c12 (stereo not given),i,i,i,i,i,nt,nt,nt,nt,nt,nt,
CN(C)CCn1c(=O)n(Cc2ccccc2)c(=O)c2c3c(sc21)CCCCC3,i,i,i,i,i,nt,nt,nt,nt,nt,nt,
COc1ccc(S(=O)(=O)Nc2ccccc2C(=O)NCc2ccco2)cc1,i,i,i,i,i,nt,nt,nt,nt,nt,nt,
COc1cccc(CNC23CC4CC(CC(C4)C2)C3)c1OCc1ccccc1,i,15.3*,i,-7.85*,i,752.5%*,i,147.0%*,80.0%*,77.5%*,241.0%*,
COC(=O)C/C=C/[C@@H](C)[C@@H](/C=N/OCC[C@@H]1C=C[C@H](OC(C)=O)[C@@H](COC(C)=O)O1)NS(=O)(=O)c1ccc(C)cc1,i,i,i,i,i,nt,nt,nt,nt,nt,nt,
Cc1ccc([N+](=O)[O-])cc1N=Nc1c(-c2ccc([N+](=O)[O-])cc2)[nH]n(C(N)=S)c1=O,i,i,i,-6.36*,i,i,i,i,47.5%*,48.0%*,i,
N#CCCN(CCC#N)C(=O)c1ccc(Cl)cc1,i,i,i,-14*,i,i,i,i,i,i,i,
C[n+]1ccccc1/C=C/c1ccc([N+](=O)[O-])cc1,i,i,i,-7.27*,i,-249.5%*,110.0%*,-40.5%*,52.0%*,64.5%*,i,
Cc1nnc(-c2ccc(Cl)cc2)nc1NCCN(C)C,i,i,i,-5.02*,i,i,i,i,i,i,i,
Cc1scc2c1N(C(=O)CN1CCN(C)CC1)c1ccccc1NC2=O,i,i,i,-6.5*,i,i,86.5%*,i,i,77.5%*,i,
O=C(NCc1ccccc1)c1c[nH]c2ccc(S(=O)(=O)Nc3ccc4c(c3)OCCO4)cc2c1=O,i,i,i,-5.21*,i,i,i,i,i,i,i,
CCCOc1ccc(C(=O)NNC(=O)c2cccc(S(=O)(=O)N3CCN(C(C)=O)CC3)c2)cc1OC,i,i,i,i,i,nt,nt,nt,nt,nt,nt,
Cc1ccc(CNc2ccc3c(c2)ncn3C)cc1,i,i,i,i,i,nt,nt,nt,nt,nt,nt,
